System: Nucleic Acid
Test: Binding affinity to calf thymus DNA assessed as binding constant by spectrofluorimetry based McGhee von Hippel method
Assay type: nucleic-acid assay
Details: Bos taurus
Outline: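 Fluorescence titration used compound at 26.7 µM in 0.01 M Tris buffer (pH 7.4, 24 °C). ctDNA was added stepwise from 0 to 32 µM bp at 2 µM intervals until spectra stopped changing. Excitation was 384 nm and emission was read at 410–470 nm. Binding constant K was derived by the McGhee–von Hippel method from Scatchard plot data.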

`CN(C)c1ccc2cc3ccc(N(C)C)cc3nc2c1` showed a K of 3.19 ×10⁵ /M.

— ChEMBL document CHEMBL2203053, “DNA binding acridine-thiazolidinone agents affecting intracellular glutathione” (Bioorg Med Chem, 2012)
